Test [1] is described as follows: Tested in vitro for cytotoxicity against the monkey kidney cells (BSC-1 cells). It is filed as functional, cell-based. To be noted: Cercopithecidae. The gist of the method: (§1)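 Uninfected HFF or BSC-1 cells in the plaque-reduction plates were scored visually at 35- and 60-fold magnification on a 0 to 4+ scale on the staining day. IC50 was taken by regression against log concentration.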

In test [2] the test system is Human betaherpesvirus 5. Put plainly: Tested in vitro for antiviral activity against human cytomegalovirus (HCMV) in plaque reduction assay. The format is functional, organism-based. The gist of the method:
(§2)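 HCMV Towne strain (plaque-purified P0) was used on HFF monolayers. The inoculum held about 50 PFU, and compounds were dissolved in the overlay medium. Plaques were enumerated. IC50 came from linear regression of percent inhibition against log concentration. Acyclovir or ganciclovir served as positive control, and a set was rejected if the control deviated >1.5 SD from its mean.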

In test [3] the test system is HFF. Put plainly: Tested in vitro for cytotoxicity against the normal human diploid cells (HFF cells). The format is functional, cell-based. The gist of the method: as §1
Test [4] has as its system Human alphaherpesvirus 1. Put plainly: Tested in vitro for antiviral activity against HSV-1 in plaque reduction assay. It is filed as functional, organism-based. The gist of the method:
(§3)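 Plaque reduction used HSV-1 strain S-148 on BSC-1 (African green monkey kidney) monolayers. The inoculum held about 100 PFU, and compounds were dissolved in the overlay medium. IC50 was regressed from percent inhibition against log concentration. Acyclovir or ganciclovir positive controls were run, with sets rejected if the control deviated >1.5 SD from its mean.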
On the technique in general: Plaques are areas of infected cells; plaque reduction assays count them against a control.

The test system of test [5] is L1210. Briefly: Tested in vitro for antiproliferative activity against growth rate of L1210 cells.(delayed growth inhibition). It is filed as functional, Mus musculus. The arrangement: concentration or dose not given beside the values. A digest of the protocol:
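L1210 cells were grown in static suspension in Fischer's medium with drug for 4 days. Growth rate was the control-to-treated ratio of population doubling times. For delayed inhibition it was taken over 48–96 h, when control doubling time averaged 22 h. IC50 is the concentration halving growth rate relative to control.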

Test [6] can be described thus: Tested in vitro for cytotoxicity against the human neoplastic cell line (KB cells). The format is functional, cell-based. A digest of the protocol: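 KB cells were grown in MEM(H) with 10% calf serum. Incorporation of radiolabelled precursors into DNA, RNA and protein was measured. Separate IC50s came from regression against log concentration and the three were averaged. Values are averages of two to five experiments.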

The test system of test [7] is L1210. Briefly: Tested in vitro for antiproliferative activity against growth rate of L1210 cells. It is filed as functional, Mus musculus. The gist of the method: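 L1210 cells were grown in static suspension in Fischer's medium with a range of compound concentrations, and growth rate was followed over 4 days. Growth rate was the control-to-treated ratio of population doubling times. It was scored separately for 0–48 h and 48–96 h, and the lower value was kept. IC50 was the concentration giving 50% of the control growth rate.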

Test [8] deals with Mus musculus. Put plainly: Tested for effect on the mortality of mice inoculated with MCMV at 16.7 mg/kg at 24 hr. It is filed as functional. A digest of the protocol: (§4)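 Female Swiss Webster mice, 3 weeks old, were infected ip with 2 × 10⁵ PFU of MCMV Smith strain. Groups of 15 received drug ip twice daily for 5 days, starting at the stated hour after inoculation. Mice were watched daily for 21 days, and final mortality and mean day of death were scored. Fisher exact test (mortality) and Mann-Whitney U test (mean day of death) were used against placebo. Uninfected drug-toxicity controls were 10 mice.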

Test [9] relates to Murid betaherpesvirus 1. Briefly: Tested for visual cytotoxicity against the mouse cytomegalovirus (MCMV) in mouse embryo fibroblasts. The format is functional, organism-based.
Test [10] concerns Human alphaherpesvirus 1. Briefly: Tested for visual cytotoxicity against rabbit kidney herpes simplex virus-1 (HSV-1) cell lines. It is filed as functional, organism-based.
For test [11], the system named is Mus musculus. Briefly: Tested for effect on the mortality of mice inoculated with MCMV at 5.6 mg/kg at 12 hr. The format is functional. The gist of the method:
as §4

Test [12] concerns Mus musculus. Briefly: Tested for effect on the mortality of mice inoculated with MCMV at 50 mg/kg at 24 hr. It is filed as functional. The gist of the method:
as §4

Test [13] relates to Human betaherpesvirus 5. Put plainly: Tested for visual cytotoxicity against the human cytomegalovirus (HCMV) cell lines in human foreskin fibroblasts. It is filed as functional, organism-based. The gist of the method:
as §1

In test [14] the test system is Human alphaherpesvirus 1. Briefly: Tested for activity against the monkey kidney herpes simplex virus-1 (HSV-1) cell lines. It is filed as functional, organism-based. The gist of the method:
as §3

Test [15] deals with Human betaherpesvirus 5. Put plainly: Tested for activity against human cytomegalovirus (HCMV) in human foreskin fibroblasts cell lines using plaque assay. The format is functional, organism-based. The settings on record: Human betaherpesvirus 5, Fibroblast. A digest of the protocol:
as §2

Test [16] relates to Human alphaherpesvirus 1. Put plainly: Tested for visual cytotoxicity against monkey kidney herpes simplex virus-1 (HSV-1) cell lines. The format is functional, organism-based. The gist of the method: as §1
Test [17] has as its system Murid betaherpesvirus 1. Briefly: Tested for activity against mouse cytomegalovirus (MCMV) in mouse embryo fibroblasts using plaque assay. The format is functional, organism-based. The gist of the method: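 MCMV Smith strain was plated on primary mouse embryo fibroblasts at 20–50 PFU per monolayer, with 1 h at 37 °C. Serial 5-fold drug dilutions in twice-concentrated MEM(E) were mixed with 1% agarose as overlay. A further drug-free overlay was added on day 4. Cultures were stained with neutral red on day 7 and plaques counted against untreated controls. Values average two or more experiments.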

For test [18], the system named is Human alphaherpesvirus 1. Briefly: Tested for activity against the rabbit kidney herpes simplex virus-1 (HSV-1) cell lines. The format is functional, organism-based. A digest of the protocol: (§5)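 Plaque reduction used HSV-2 (MS strain) in HFF cells and HSV-1 (E-377 strain) in primary rabbit kidney cells. Monolayers got 20–50 PFU for 1 h at 37 °C, then an agarose overlay holding serial 5-fold drug dilutions in MEM(E). Neutral red staining on day 3 preceded plaque counts against untreated controls. Values average two or more experiments.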

The test system of test [19] is Human alphaherpesvirus 2. Briefly: Tested for visual cytotoxicity against the human foreskin fibroblasts herpes simplex virus-2 (HSV-2) cell lines. The format is functional, organism-based.
In test [20] the test system is Mus musculus. Briefly: Tested for effect on the mortality of mice inoculated with MCMV at 5.6 mg/kg at 24 hr. The format is functional. A digest of the protocol: as §4
Test [21] concerns Human alphaherpesvirus 2. Put plainly: Tested for activity against the human foreskin fibroblasts herpes simplex virus-2 (HSV-2) cell lines. It is filed as functional, organism-based. A digest of the protocol:
as §5

Test [22] has as its system Mus musculus. Put plainly: Tested for effect on the mortality of mice inoculated with MCMV at 50 mg/kg at 12 hr. The format is functional. A digest of the protocol:
as §4

The test system of test [23] is Mus musculus. Briefly: Tested for effect on the mortality of mice inoculated with MCMV at 50 mg/kg at 48 hr. The format is functional. The gist of the method:
as §4

Test [24] deals with Mus musculus. Put plainly: Tested for effect on the mortality of mice inoculated with MCMV at 16.7 mg/kg at 48 hr. The format is functional. A digest of the protocol:
as §4

Test [25] relates to Human betaherpesvirus 5. Briefly: Tested in vitro for antiviral activity against human cytomegalovirus (HCMV) in yield reduction assay. The format is functional.
For test [26], the system named is Mus musculus. Briefly: Tested for effect on the mortality of mice inoculated with MCMV at 5.6 mg/kg at 48 hr. It is filed as functional. A digest of the protocol: as §4
Test [27] deals with Mus musculus. Briefly: Tested for effect on the mortality of mice inoculated with MCMV at 16.7 mg/kg at 12 hr. It is filed as functional. A digest of the protocol:
as §4

Test [28] concerns Human alphaherpesvirus 1. Briefly: Tested in vitro for antiviral activity against HSV-1 in yield reduction assay. It is filed as functional.
Setting [29] is: Human betaherpesvirus 5, read-out: IC90.

A value given as a limit tells only on which side of the number the result lay.

Regarding `NC(=O)c1cn([C@@H]2O[C@H](CO)[C@@H](O)[C@@H]2Cl)c2ncnc(N)c12`, the IC50 in [1], in [2], in test [3] and in test [4] was over 100 µM in each case. For the same molecule, the Control in test [5] is recorded as 73%.
On to `NC(=O)c1cn([C@@H]2O[C@H](CO)[C@@H](O)[C@@H]2N)c2ncnc(N)c12`, for which the IC50 in test [1], in [2], in [6], in test [3] and in [4] was over 100 µM each time. In addition, the Control in test [5] was determined as 46%.
For the molecule `NC(=O)c1cn([C@@H]2O[C@H](CO)[C@@H](O)[C@@H]2I)c2ncnc(N)c12`, the IC50 (commonly the concentration at which inhibition is half-maximal) in test [1] is over 100 µM; in test [2], over 100 µM; in [3], 100 µM; in test [4] it was over 100 µM. In addition, the Control in test [5] amounted to 38%.
Regarding `NC(=O)c1cn([C@@H]2O[C@H](CO)[C@@H](O)[C@@H]2Br)c2ncnc(N)c12`, the IC50 in [1], in [2], in test [3] and in test [4] was over 100 µM throughout. Moreover, the Control in [7] worked out at 92%.
For `N#Cc1cn([C@@H]2O[C@H](CO)[C@@H](O)[C@@H]2N)c2ncnc(N)c12`, the IC50 in test [1] was over 100 µM; in [9], over 350 µM; in test [2], 14 µM; in test [10], 350 µM; in test [13], over 100 µM; in test [14] it was over 100 µM. Besides, the IC50 in test [15] was 14 µM; in test [16], over 100 µM; in test [17] it was 13 µM; in test [6], 105 µM; in test [18] it was 117 µM; in test [19], 350 µM. For the same molecule, the IC50 is over 100 µM in test [3], over 100 µM in test [4] and 114 µM in test [21]. Besides, the MDD in [8] was 4.7 mean day of death; in [11], 4.5 mean day of death; in [12] it was 4.4 mean day of death; in test [20] it was 4.6 mean day of death; in test [22], 4.1 mean day of death; in test [23], 4.9 mean day of death. For the same molecule, the MDD is 4.6 mean day of death in test [24], 5.6 mean day of death in [26] and 4.6 mean day of death in test [27]. Also, the results for the mortality at 16.7 mg/kg in test [8], in test [24] and in test [27] were 100%, 100% and 93%, respectively. The mortality (as a rule, the percentage killed) at 5.6 mg/kg was 100% in test [11], 93% in [20] and 100% in [26]. The values for the mortality at 50 mg/kg in test [12], in test [22] and in test [23] were 100%, 73% and 87%, respectively. The IC90 (commonly the point of the concentration-response curve where the effect stands at 90%) in test [25] (setting [29]) was 110 µM. The molecule also had a Control in test [5] of 48%.
In the case of `N#Cc1cn([C@@H]2O[C@H](CO)[C@@H](O)[C@@H]2Cl)c2ncnc(N)c12`, the IC50 is over 100 µM in test [1], 21 µM in test [2], 140 µM in test [3] and over 100 µM in test [4]. In test [25] (setting [29]), the IC90 was found to be 75 µM. The Control in test [5] was 24%.
As for `N#Cc1cn([C@@H]2O[C@H](CO)[C@@H](O)[C@@H]2I)c2ncnc(N)c12`, the IC50 in test [1] is over 100 µM; in [2] it was 40 µM; in test [3], 100 µM; in [4], over 100 µM. The IC90 in [25] (setting [29]) stood at 20 µM. Besides, in test [5], the Control is 24%.
Take `[N-]=[N+]=N[C@H]1[C@H](O)[C@@H](CO)O[C@H]1n1cc(C(N)=O)c2c(N)ncnc21`: the half-maximal inhibitory concentration (IC50) in test [1] was over 100 µM; in test [2], 28 µM; in test [6], 179 µM; in test [3] it was 66 µM; in test [4] it was over 100 µM. Moreover, the IC90 in [25] (setting [29]) came out at 100 µM. In test [5], this molecule returned a Control of 12%.
For the molecule `N#Cc1cn([C@@H]2O[C@H](CO)[C@@H](O)[C@@H]2N=[N+]=[N-])c2ncnc(N)c12`, the IC50 is over 100 µM in test [1]; 34 µM in [2]; 151 µM in [6]; 55 µM in test [3]; over 100 µM in [4]. Further, the IC90 in test [25] (setting [29]) turned out to be 37 µM. In addition, the Control in test [5] was determined as 14%.
For the molecule `N#Cc1cn([C@@H]2O[C@H](CO)[C@@H](O)[C@@H]2Br)c2ncnc(N)c12`, the 50% inhibitory concentration (IC50) is over 100 µM in test [1], 162 µM in test [2], 181 µM in test [3] and over 100 µM in test [4]. In addition, in test [25] (setting [29]), the IC90 turned out to be 90 µM. In addition, the Control in test [5] was determined as 16%.
Consider `Nc1nc2c(ncn2COCCO)c(=O)[nH]1` [ACYCLOVIR], for which the half-maximal inhibitory concentration (IC50) in test [1], in test [6] and in test [3] was over 100 µM in each case. Moreover, the IC90 came out at 7 µM in test [28] and 90 µM in test [25] (setting [29]).
As for `Nc1nc2c(ncn2COC(CO)CO)c(=O)[nH]1` [GANCICLOVIR], the IC50 was over 100 µM in [1], 9.2 µM in test [2], over 100 µM in test [6] and over 100 µM in test [3]. Further, the IC90 in test [28] came to 1.2 µM; in test [25], 1.8 µM.
